Assay results pooled from the literature.
Compare with care: the assays were run in different laboratories.
Target: Sodium-dependent noradrenaline transporter (SLC6A2, Homo sapiens, UniProt P23975)

Structure (SMILES) | observed | action | technique | cells | tested at | inhibition [%]
O=C(c1ccc(Cl)cc1)N(Cc1ccccc1)C1CCCCC1 | cell-free assay | – | – | – | 10 µM | 14.9
O[C@@H]1[C@H](O)[C@@H]2C[C@@H]2[C@H]1n1cnc2c(NCc3cccc(Cl)c3)nc(C#Cc3ccccc3)nc21 | ligand displacement | – | radioligand | – | 10 µM | 34
Clc1ccc(C(c2ccc(Cl)cc2)c2nnnn2CCCN2CCC(CCCc3ccccc3)CC2)cc1 | transporter uptake | inhibitor | – | HEK293 | 1 µM | 10.8
Nc1ccc(-c2ccncc2)cc1NC(=O)N1CCCC1 | cell-free assay | – | – | – | 10 µM | 15
O=C1N=C(N2CCCCN2)S/C1=C\c1ccc(F)cc1O | ligand displacement | – | radioligand | – | 10 µM | < 10
CCN(CC)c1ccc(C2Nc3ccc(C(=O)c4ccccc4)cc3NC3=C2C(=O)CC(C)(C)C3)cc1 (stereo not drawn) | ligand displacement | – | radioligand | – | 10 µM | 51
c1ccc(CCCC2CCN(CCCCn3nnnc3C(c3ccccc3)c3ccccc3)CC2)cc1 | transporter uptake | inhibitor | – | HEK293 | 1 µM | 73.9
CCCNc1nc2ccccc2n1Cc1ccc(Cl)cc1 | ligand displacement | – | – | – | 10 µM | 21.9
Clc1ccc(C(c2ccc(Cl)cc2)c2nnnn2CCCN2CCC(Cc3ccccc3)CC2)cc1 | transporter uptake | inhibitor | – | HEK293 | 1 µM | 8.36
COc1ccc(-n2nc(OCCCN3CCCCC3)ccc2=O)cc1 | ligand displacement | – | – | – | 1 µM | 18.5
O[C@@H]1[C@H](O)[C@@H]2C[C@@H]2[C@H]1n1cnc2c(NCc3cccc(Cl)c3)nc(C#Cc3ccc(F)c(F)c3)nc21 | ligand displacement | – | radioligand | – | 10 µM | 51
Clc1ccc(C(c2ccc(Cl)cc2)c2nnnn2CCCCN2CCC(Cc3ccccc3)CC2)cc1 | transporter uptake | inhibitor | – | HEK293 | 1 µM | 68.8
